Measured values gathered from unrelated publications.
Lines come from different studies, so protocols differ.
Cell line: HCT-116
Read-out: cell growth or viability

SMILES | method | tested at | time | endpoint | value
O=C1Nc2ccccc2C1=Nc1ccc(Cl)cc1 | MTT | – | 48 h | IC50 | > 100 µM
COc1ccc(C=NNC(=O)c2nc3ccccc3s2)cc1O | MTT | 100 µM | 48 h | cell death | 33.5%
CCOc1ccc(C(=O)CC(SCc2ccc(Cl)cc2)C(=O)OC)cc1 (centres unmarked) | MTT | – | 48 h | EC50 | 70 µM
COc1cc(C=NNC(=O)c2nc3ccccc3s2)ccc1O | MTT | 100 µM | 48 h | cell death | 44.6%
C[C@H](N)C(=O)Nc1ccccc1/N=c1\cc(-c2ccc3c(c2)OCCO3)oc2c([N+](=O)[O-])cccc12 | CCK-8 | 1 µM | – | inhibition | 12.7%
O=c1[nH]cc(F)c(=O)[nH]1 | MTT | 100 µM | 48 h | cell death | 84.6%
CCOc1ccc(-c2cc(C(=O)O)c(-c3ccc(Cl)cc3)o2)cc1 | MTT | – | 48 h | EC50 | 78 µM
COc1cc(N=C2C(=O)N(Cc3ccccc3)c3ccccc32)cc(OC)c1 | MTT | – | 48 h | IC50 | 8.73 µM
NCCC(=O)Nc1ccccc1/N=c1\cc(-c2ccc3c(c2)OCO3)oc2ccccc12 | CCK-8 | 1 µM | – | inhibition | 10.8%
O=C1C(=Nc2ccc(Cl)cc2Br)c2ccccc2N1Cc1ccc([N+](=O)[O-])cc1 | MTT | – | 48 h | IC50 | 24.9 µM
Nc1nc2ccc(-c3c/c(=N\c4ccccc4NC(=O)C4CCNC4)c4ccccc4o3)cc2o1 (centres unmarked) | CCK-8 | 1 µM | – | inhibition | 62.6%
